Measurements from ChEMBL document CHEMBL4049418, “6-OH-Phenanthroquinolizidine Alkaloid and Its Derivatives Exert Potent Anticancer Activity by Delaying S Phase Progression” (J Med Chem, 2017).
The source made the active and inactive calls. The rule behind the calls is not given here.

Assays:
Bel-7402 [1] = assay: Induction of apoptosis in human Bel7402 cells assessed as late apoptotic cells at 1 uM after 72 hrs by Annexin V/propidium iodide staining based flow cytometric analysis (reference value: 3.6%); assay type: functional
Method in brief: (§1)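 BEL-7402 cells (3 × 10⁵ per well, 6-well plates) exposed for 72 h. Harvested, PBS-washed, resuspended in cold binding buffer with annexin V–FITC and PI, and stained 15 min in the dark at room temperature. Early apoptotic, late apoptotic and necrotic fractions quantified by flow cytometry.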

Bel-7402 [2] = assay: Induction of apoptosis in human Bel7402 cells assessed as late apoptotic cells at 10 uM after 72 hrs by Annexin V/propidium iodide staining based flow cytometric analysis (reference value: 3.6%); assay type: functional; method in brief: as §1
Bel-7402 [3] = assay: Induction of apoptosis in human Bel7402 cells assessed as necrotic cells at 1 uM after 72 hrs by Annexin V/propidium iodide staining based flow cytometric analysis (reference value: 0.38%); assay type: functional
Bel-7402 [4] = assay: Cell cycle arrest in human Bel7402 cells assessed as delay in progression of S-phase to G2-phase at 0.1 to 1 uM pre-treated with aphidicolin for 16 hrs followed by compound addition measured up to 24 hrs by propidium iodide staining-based flow cytometric method; assay type: functional
Method in brief: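 Exponentially growing cells synchronized in early S phase with 0.2 μg/mL aphidicolin for 16 h. Cells released into fresh medium with or without compound for set times. Ethanol-fixed, stained with PI/RNase, and cell cycle distribution read by flow cytometry. Representative of three independent experiments.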

[5] = Growth inhibition of human KB-HU-R cells after 8 days by methylene blue-staining based spectrophotometry; assay type: functional; conditions: 192 h
Bel-7402 [6] = assay: Induction of apoptosis in human Bel7402 cells assessed as viable cells at 1 uM after 72 hrs by Annexin V/propidium iodide staining based flow cytometric analysis (reference value: 92.4%); assay type: functional; conditions: Bel-7402, 72 h, read-out: Activity
[7] = Growth inhibition of human KB-MDR cells after 8 days by methylene blue-staining based spectrophotometry; assay type: functional; conditions: 192 h
Bel-7402 [8] = assay: Induction of DNA damage in human Bel7402 cells assessed as increase in CHK1 phosphorylation at Ser345 residue at 0.1 to 10 uM after 1 hr by Western blot analysis; assay type: functional, cell-based
Method in brief: (§2)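 BEL-7402 cells (1.5 × 10⁵ per well, 12-well plates) exposed to compounds for 1 h. Phospho-Chk1 Ser345, phospho-Chk2 Thr68 and γH2AX detected by Western blot. Camptothecin at 1 μM served as the DNA-damage reference.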

Bel-7402 [9] = assay: Cell cycle arrest in human Bel7402 cells assessed as accumulation in S-phase at 0.012 to 1 uM after 24 hrs by propidium iodide staining-based flow cytometry; assay type: functional
Method in brief: (§3)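 BEL-7402 cells exposed for 24 h, then fixed in 70% ethanol at −20 °C for ≥1 h. Stained with 50 μg/mL propidium iodide plus 10 μg/mL RNase A for 30 min in the dark at room temperature. DNA content read by flow cytometry on ≥1.0 × 10⁴ cells per sample.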

Bel-7402 [10] = assay: Induction of apoptosis in human Bel7402 cells assessed as necrotic cells at 10 uM after 72 hrs by Annexin V/propidium iodide staining based flow cytometric analysis (reference value: 0.38%); assay type: functional
Bel-7402 [11] = assay: Antiproliferative activity against human Bel7402 cells assessed as reduction in cell viability at 0.012 to 1 uM up to 10 days by fluorescence-based cell imaging method; assay type: functional
Method in brief: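 Live-cell imaging (IncuCyte ZOOM) of BEL-7402 cells seeded at 1.5 × 10⁴ per well in 12-well plates. Cells treated in triplicate with a concentration gradient and imaged continuously for 10 days to build growth curves.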

Bel-7402 [12] = assay: Inhibition of DNA synthesis in human Bel7402 cells assessed as BrdU incorporation at 1 uM preincubated for 1 hr followed by BrdU addition for 30 mins by FITC/propidium iodide staining based flow cytometry (reference value: 35.5%); assay type: functional; parameters: scale not given: the % may be the effect or the level left
Method in brief: (§4)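 BEL-7402 cells (3 × 10⁵ per well) exposed to compounds 1 h, then labeled with 10 μM BrdU for 30 min; trypsinized, fixed in 70% ethanol at −20 °C ≥1 h, 2 N HCl 20 min, neutralized with 0.1 M borate, stained with anti-BrdU-FITC plus PI 30 min; BrdU-positive cells quantified by flow cytometry; three independent experiments, mean + SD.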

Bel-7402 [13] = assay: Cell cycle arrest in human Bel7402 cells assessed as accumulation in S-phase at 10 nM after 24 hrs by propidium iodide staining-based flow cytometry (reference value: 27.5 +/- 1%); assay type: functional; method in brief: as §3
K562/Adr [14] = assay: Effect on P-gp expression in human K562/ADR cells up to 100 nM after 24 hrs by Western blot analysis; assay type: functional, cell-based
MRC5 = assay: Antiproliferative activity against human MRC5 cells assessed as reduction in viability after 72 hrs by SRB assay; assay type: cell-based; conditions: MRC5, 72 h
Method in brief: (§5)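 Cells seeded and dosed in triplicate for 72 h. Suspension lines (HL-60, K-562, K562/ADR, HL-60/MX2) were read by MTT: 5 mg/mL MTT stock added, 4 h at 37 °C, formazan dissolved in 10% SDS/5% isobutanol/10 mM HCl, A570. Adherent lines were read by SRB: fixed with cold 10% TCA, stained with 0.4% SRB in 1% acetic acid, A540. IC50 from four-parameter logistic fit; mean of ≥3 independent experiments.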

K562/Adr [15] = assay: Cell cycle arrest in human K562/ADR cells assessed as delay in progression of S-phase to G2-phase at 1 to 10 nM pre-treated with aphidicolin for 16 hrs followed by compound addition measured up to 24 hrs by propidium iodide staining-based flow cytometric method; assay type: functional
L02 = assay: Antiproliferative activity against human LO2 cells assessed as reduction in viability after 72 hrs by SRB assay; assay type: cell-based; conditions: L02, 72 h; method in brief: as §5
[16] = Antiproliferative activity against human MRC9 cells assessed as reduction in viability after 72 hrs by SRB assay; assay type: cell-based; conditions: MRC9, 72 h; method in brief: as §5
Bel-7402 [17] = assay: Inhibition of DNA synthesis in human Bel7402 cells assessed as BrdU incorporation at 1 nM preincubated for 1 hr followed by BrdU addition for 30 mins by FITC/propidium iodide staining based flow cytometry (reference value: 35.5%); assay type: functional; parameters: scale not given: the % may be the effect or the level left; method in brief: as §4
[18] = Selectivity ratio of IC50 for human MRC9 cells to IC50 for human A549 cells
Method in brief: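 SRB assay: A549 (F-12, 10% FBS) and MRC-5/MRC-9 (EMEM, 10% FBS) treated in triplicate 72 h, fixed with ice-cold 10% TCA, stained with 0.4% SRB in 1% acetic acid, absorbance 540 nm; IC₅₀ by four-parameter logistic fit, mean of ≥3 independent experiments.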

[19] = Cytotoxicity against Sprague-Dawley rat primary neuronal cells assessed as reduction in cell viability at 300 nM after 24 hrs by MTT assay; assay type: cell-based; conditions: read-out: INH
Bel-7402 [20] = assay: Induction of apoptosis in human Bel7402 cells assessed as late apoptotic cells at 1 nM after 72 hrs by Annexin V/propidium iodide staining based flow cytometric analysis (reference value: 3.6%); assay type: functional; method in brief: as §1
Bel-7402 [21] = assay: Induction of DNA damage in human Bel7402 cells assessed as increase in gamma-H2AX levels at 1 to 100 nM after 1 hr by Western blot analysis; assay type: functional, cell-based; method in brief: as §2
[22] = Cytotoxicity against Sprague-Dawley rat primary neuronal cells assessed as reduction in cell viability after 24 hrs by MTT assay; assay type: cell-based

COc1cc2c3c(c4cc(OC)c(OC)cc4c2cc1OC)[C@H](O)[C@@H]1CCCN1C3
Activity (Bel-7402 [1]): 1.92% | Activity (Bel-7402 [2]): 11.5% | Activity (Bel-7402 [3]): 0.81% | Activity (Bel-7402 [4]): Active | GI50 [5]: 30 nM | viability at 1 µM (Bel-7402 [6]): 94.7% | GI50 [7]: 30 nM | Activity (Bel-7402 [8]): inactive | Activity (Bel-7402 [9]): Active | Activity (Bel-7402 [10]): 1.39% | inhibition (Bel-7402 [11]): Active | Activity (Bel-7402 [12]): 8.01%

COc1cc2c3c(c4ccc(O)cc4c2cc1OC)CN1CCCC[C@@H]1C3
Activity (Bel-7402 [13]): 50.3% | Activity (K562/Adr [14]): inactive | IC50 (MRC5): 2.6 nM | Activity (K562/Adr [15]): Active | IC50 (L02): 2.7 nM | IC50 [16]: 2.2 nM | Activity (Bel-7402 [17]): 28.6% | Ratio IC50 [18]: 3 - 4 | cytotoxicity at 24 h, 0.3 µM [19]: 50% | Activity (Bel-7402 [20]): 2.11% | Activity (Bel-7402 [21]): inactive | inhibition (INH) [22]: Dose-dependent effect
